The target in experiment [1] is T1, Retinoic acid receptor RXR-alpha (Homo sapiens) (UniProt P19793).
T1 sequence (whole entry): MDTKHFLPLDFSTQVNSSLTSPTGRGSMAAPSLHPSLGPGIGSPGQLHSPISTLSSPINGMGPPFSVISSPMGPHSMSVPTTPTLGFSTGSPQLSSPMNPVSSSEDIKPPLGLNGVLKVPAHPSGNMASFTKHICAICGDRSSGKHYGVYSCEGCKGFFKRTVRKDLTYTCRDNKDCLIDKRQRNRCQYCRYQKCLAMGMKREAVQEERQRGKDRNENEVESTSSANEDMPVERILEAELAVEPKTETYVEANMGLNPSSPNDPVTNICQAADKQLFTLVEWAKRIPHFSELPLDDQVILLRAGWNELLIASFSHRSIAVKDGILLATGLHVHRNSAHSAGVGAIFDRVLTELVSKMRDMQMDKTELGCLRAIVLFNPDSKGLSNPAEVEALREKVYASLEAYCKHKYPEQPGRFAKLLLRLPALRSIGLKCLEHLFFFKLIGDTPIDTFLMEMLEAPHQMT
Kind of experiment: Antagonist activity against RXRalpha in human HepG2 cells assessed as inhibition of AKT phosphorylation at 5 and 10 uM after 24 hrs by Western blotting method. It counts as cell-based. The essentials: (§1)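 A549 or HepG2 cells were exposed to compound for 24 h, then with or without TNFα (20 ng/mL) for 30 min more. Lysates were immunoblotted for AKT activation. One of three to five similar experiments shown.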
(In general: A western blot detects proteins with antibodies after separation by electrophoresis.)

Experiment [2] addresses T2, Retinoic acid receptor RXR-beta (Homo sapiens) (UniProt P28702).
T2 sequence (whole entry): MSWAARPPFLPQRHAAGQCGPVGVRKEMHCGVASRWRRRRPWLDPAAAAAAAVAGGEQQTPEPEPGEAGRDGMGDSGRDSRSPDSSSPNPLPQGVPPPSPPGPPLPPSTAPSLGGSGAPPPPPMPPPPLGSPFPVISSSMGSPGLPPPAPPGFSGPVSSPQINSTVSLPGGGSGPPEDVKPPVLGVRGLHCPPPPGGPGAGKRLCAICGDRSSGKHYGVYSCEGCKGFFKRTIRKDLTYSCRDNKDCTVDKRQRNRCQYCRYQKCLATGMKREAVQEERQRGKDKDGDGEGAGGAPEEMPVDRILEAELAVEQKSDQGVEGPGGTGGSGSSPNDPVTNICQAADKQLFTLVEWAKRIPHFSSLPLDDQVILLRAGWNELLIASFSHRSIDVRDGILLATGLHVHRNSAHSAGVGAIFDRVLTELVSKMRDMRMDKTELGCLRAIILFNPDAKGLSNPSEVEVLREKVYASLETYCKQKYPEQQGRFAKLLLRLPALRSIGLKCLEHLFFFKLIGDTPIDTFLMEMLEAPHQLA
Kind of experiment: Antagonist activity against RXRbeta ligand binding domain (unknown origin) expressed in human HEK293T cells assessed as inhibition of 9-cis-RA-induced receptor transactivation at 2 and 10 uM after 18 hrs by luciferase reporter gene based mammalian one-hybrid assay. The experiment is classed as cell-based. The following applies: HEK-293T. Background: Reporter assays use an easily measured gene product as a stand-in for the process of interest.

The target in experiment [3] is T3, Peroxisome proliferator-activated receptor gamma (Homo sapiens) (UniProt P37231).
T3 sequence (whole entry): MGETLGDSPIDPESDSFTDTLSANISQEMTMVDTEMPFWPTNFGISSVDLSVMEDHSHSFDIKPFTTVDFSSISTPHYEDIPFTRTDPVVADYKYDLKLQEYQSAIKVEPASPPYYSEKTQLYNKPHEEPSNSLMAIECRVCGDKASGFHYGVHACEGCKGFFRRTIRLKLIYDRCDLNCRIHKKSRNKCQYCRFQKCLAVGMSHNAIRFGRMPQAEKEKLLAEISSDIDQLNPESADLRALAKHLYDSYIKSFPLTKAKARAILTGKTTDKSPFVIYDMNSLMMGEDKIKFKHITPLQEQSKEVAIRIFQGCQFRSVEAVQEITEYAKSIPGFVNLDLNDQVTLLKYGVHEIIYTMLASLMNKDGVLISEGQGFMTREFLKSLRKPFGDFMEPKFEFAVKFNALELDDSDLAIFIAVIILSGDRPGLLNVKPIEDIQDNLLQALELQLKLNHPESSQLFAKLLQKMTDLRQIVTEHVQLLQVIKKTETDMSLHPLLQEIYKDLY
Kind of experiment: Antagonist activity against PPARgamma ligand binding domain (unknown origin) expressed in human MCF7 cells assessed as inhibition of ROS-induced receptor transactivation at 10 uM after 18 hrs by luciferase reporter gene based mammalian one-hybrid assay. It counts as cell-based.

Experiment [4] deals with T1, Retinoic acid receptor RXR-alpha (Homo sapiens). Kind of experiment: Antagonist activity against RXRalpha in TNFalpha-stimulated human A549 cells assessed as inhibition of AKT phosphorylation at 5 and 10 uM pre-treated for 24 hrs before TNFalpha addition in presence of RXRalpha siRNA by Western blotting method. The experiment is classed as cell-based. The essentials: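 A549 cells were transfected with RXRα siRNA or control siRNA for 48 h. They were then treated with compound for 24 h, followed by TNFα (20 ng/mL) for 30 min. Lysates were analyzed by Western blot for AKT activation and PARP cleavage.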

The subject of experiment [5] is A549. Put plainly: Induction of apoptosis in TNFalpha-stimulated human A549 cells assessed as PARP cleavage at 5 and 10 uM pre-treated for 24 hrs before TNFalpha addition by immunoblotting method. The experiment is classed as functional, cell-based. The essentials:
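A549 or HepG2 cells were treated with compound for 24 h, with or without subsequent TNFα (20 ng/mL) for 30 min. Lysates were immunoblotted for PARP cleavage as the apoptosis marker. One of three to five similar experiments shown.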

Experiment [6] addresses T1, Retinoic acid receptor RXR-alpha (Homo sapiens). Kind of experiment: Antagonist activity against RXRalpha in TNFalpha-stimulated human A549 cells assessed as inhibition of AKT phosphorylation at 5 and 10 uM pre-treated for 24 hrs before TNFalpha addition by Western blotting method. It counts as cell-based. The essentials:
as §1

Experiment [7] shares this target. Put plainly: Antagonist activity against RXRalpha delta80 mutant (unknown origin) expressed in human A549 cells assessed as reduction in TNFalpha-induced interaction of Myc-tagged RXRalpha- delta80 with p85alpha by co-immunoprecipitation assay. The experiment is classed as cell-based. The essentials: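 A549 cells were transfected with Myc-RXRα-Δ80 (truncated RXRα mimic) and treated with or without TNFα and/or compound. Anti-Myc immunoprecipitates were immunoblotted for endogenous p85α and Myc-RXRα-Δ80. One of three to five similar experiments shown.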

The target of experiment [8] is Retinoic acid receptor gamma (Homo sapiens) (UniProt P13631). Put plainly: Antagonist activity against RARgamma ligand binding domain (unknown origin) expressed in human MCF7 cells assessed as inhibition of ATRA-induced receptor transactivation at 10 uM after 18 hrs by luciferase reporter gene based mammalian one-hybrid assay.
Retinoic acid receptor gamma (Homo sapiens), sequence (P13631 whole entry, looked up, the tested form may be a part): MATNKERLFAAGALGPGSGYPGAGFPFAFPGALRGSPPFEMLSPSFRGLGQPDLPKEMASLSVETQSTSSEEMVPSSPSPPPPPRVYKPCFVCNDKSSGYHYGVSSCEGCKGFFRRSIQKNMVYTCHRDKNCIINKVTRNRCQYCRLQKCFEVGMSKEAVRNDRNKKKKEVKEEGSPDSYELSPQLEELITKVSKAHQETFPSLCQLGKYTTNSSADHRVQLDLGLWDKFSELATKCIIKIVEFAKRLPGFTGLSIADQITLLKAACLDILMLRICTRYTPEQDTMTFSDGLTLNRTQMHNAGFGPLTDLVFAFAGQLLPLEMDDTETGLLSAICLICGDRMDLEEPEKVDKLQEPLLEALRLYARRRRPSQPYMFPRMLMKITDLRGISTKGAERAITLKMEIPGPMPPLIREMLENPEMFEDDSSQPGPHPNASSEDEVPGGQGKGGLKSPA
The target of experiment [9] is Retinoic acid receptor RXR-alpha/oxysterols receptor LXR-alpha (Homo sapiens) (UniProt P19793+Q13133). Kind of experiment: Antagonist activity against RXRalpha/LXRalpha ligand binding domain (unknown origin) expressed in human HEK293T cells assessed as inhibition of 9-cis-RA/T09-induced receptor transactivation at 2 and 10 uM after 18 hrs by luciferase reporter gene based mammalian one-hybrid assay. It counts as cell-based. The following applies: HEK-293T.

Experiment [10] addresses T1, Retinoic acid receptor RXR-alpha (Homo sapiens). Kind of experiment: Antagonist activity against RXRalpha in human PC3 cells assessed as inhibition of AKT phosphorylation at 5 and 10 uM after 24 hrs by Western blotting method. The experiment is classed as cell-based. The following applies: PC-3.

The structures appear in SMILES notation. Active and inactive are the calls of the source. The calls are words filed in the database; no cut-off is given here.

In the case of `Cc1cc(=O)oc2c(/C=N/NC(=O)CSc3nc4ccccc4s3)c(O)ccc12`, the inhibition entry in experiment [1] was “Dose-dependent effect”. Further, the inhibition result in experiment [2], in [3], in experiment [6], in experiment [7], in experiment [8] and in [10] was “Active” in each case. The inhibition result in experiment [4] and in experiment [9] was “inactive” each time. In addition, the result in experiment [5] was Active.

For the origin of these results see ChEMBL document CHEMBL3352174, “Identification of a New RXRα Antagonist Targeting the Coregulator-Binding Site” (ACS Med Chem Lett, 2014).
